Laboratory results reported in ChEMBL document CHEMBL1128216, “Rational design and synthesis of small molecule, non-oligosaccharide selectin inhibitors: (alpha-D-mannopyranosyloxy)biphenyl-substituted carboxylic acids” (J Med Chem, 1995).

Experiments:
[1] = target: T1, E-selectin (Homo sapiens) (UniProt P16581); experiment: In vitro inhibitory activity against sialyl Lewis X expressing HL60 cell binding to recombinant human E-selectin at 27 mM concentration; format: cell-based; conditions: HL-60
T1 sequence (whole entry): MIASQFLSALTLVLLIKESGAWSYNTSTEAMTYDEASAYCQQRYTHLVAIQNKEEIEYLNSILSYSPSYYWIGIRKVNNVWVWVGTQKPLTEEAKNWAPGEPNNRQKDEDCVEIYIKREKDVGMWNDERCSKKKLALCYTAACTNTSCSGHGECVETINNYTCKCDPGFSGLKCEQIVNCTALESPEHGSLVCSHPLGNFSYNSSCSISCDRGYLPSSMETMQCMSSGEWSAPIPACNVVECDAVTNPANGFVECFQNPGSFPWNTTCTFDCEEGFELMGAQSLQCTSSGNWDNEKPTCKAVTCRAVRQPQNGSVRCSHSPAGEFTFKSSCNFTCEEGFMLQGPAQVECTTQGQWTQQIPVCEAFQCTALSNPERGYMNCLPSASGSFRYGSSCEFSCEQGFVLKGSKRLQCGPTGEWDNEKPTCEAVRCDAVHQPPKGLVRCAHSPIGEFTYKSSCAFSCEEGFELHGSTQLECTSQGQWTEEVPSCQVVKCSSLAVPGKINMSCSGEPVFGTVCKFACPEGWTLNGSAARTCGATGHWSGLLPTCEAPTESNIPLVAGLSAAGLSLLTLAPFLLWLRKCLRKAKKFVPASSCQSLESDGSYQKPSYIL
In short: (§1)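 Human E-selectin (lectin, EGF and two complement repeats) fused to mouse IgG was captured on anti-mouse IgG magnetic beads overnight at 4 °C. Wells were pre-blocked with 3% BSA/PBS. Compound in PBS was mixed with calcein-labelled HL60 cells (10⁷/mL, RPMI 1640 + 10% FCS) and beads (4 × 10⁶/mL) for 10 min at room temperature. Unbound cells were removed magnetically with two PBS washes, and bound cells were lysed in 1% NP40.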

E-selectin = target: T2, E-selectin (Homo sapiens, UniProt P16581); experiment: In vitro inhibition of HL60 (human leukemia) cell binding to human recombinant e-selectin.; format: cell-based, HL-60; in short: as §1
T2 sequence (P16581 whole entry): T1 sequence (whole entry)

[2] = target: T3, P-selectin (Homo sapiens) (UniProt P16109); experiment: In vitro inhibitory activity against sialyl Lewis X expressing HL60 cell binding Selectin P at 24 mM concentration; format: cell-based; conditions: HL-60
T3 sequence (whole entry): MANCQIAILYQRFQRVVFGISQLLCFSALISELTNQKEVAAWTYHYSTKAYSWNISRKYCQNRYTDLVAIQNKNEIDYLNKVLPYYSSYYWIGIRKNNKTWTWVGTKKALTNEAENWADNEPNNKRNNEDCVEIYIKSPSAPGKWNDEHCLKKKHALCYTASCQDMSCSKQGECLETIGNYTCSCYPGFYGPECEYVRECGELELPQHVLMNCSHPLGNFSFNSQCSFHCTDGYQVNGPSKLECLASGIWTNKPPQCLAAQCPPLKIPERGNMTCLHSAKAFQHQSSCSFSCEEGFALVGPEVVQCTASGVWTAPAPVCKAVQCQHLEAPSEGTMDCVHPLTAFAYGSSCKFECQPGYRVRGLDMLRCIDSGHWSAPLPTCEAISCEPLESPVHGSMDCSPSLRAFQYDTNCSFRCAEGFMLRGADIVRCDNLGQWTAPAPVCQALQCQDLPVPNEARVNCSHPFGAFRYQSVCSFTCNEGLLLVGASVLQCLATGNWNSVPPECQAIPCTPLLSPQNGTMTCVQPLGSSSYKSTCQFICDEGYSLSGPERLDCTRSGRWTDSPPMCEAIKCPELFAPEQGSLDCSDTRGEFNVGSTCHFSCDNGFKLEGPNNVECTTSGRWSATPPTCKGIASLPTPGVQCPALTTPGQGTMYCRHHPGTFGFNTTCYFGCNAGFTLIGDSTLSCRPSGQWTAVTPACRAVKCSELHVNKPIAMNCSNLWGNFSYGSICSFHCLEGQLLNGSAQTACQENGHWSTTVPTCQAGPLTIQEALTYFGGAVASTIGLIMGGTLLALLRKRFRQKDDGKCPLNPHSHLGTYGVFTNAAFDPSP

[3] = target: T4, L-selectin (Mus musculus) (UniProt P18337); experiment: In vitro inhibitory activity against sialyl Lewis X expressing HL60 cell binding to Selectin L at 6 mM concentration; format: cell-based; conditions: HL-60
T4 sequence (whole entry): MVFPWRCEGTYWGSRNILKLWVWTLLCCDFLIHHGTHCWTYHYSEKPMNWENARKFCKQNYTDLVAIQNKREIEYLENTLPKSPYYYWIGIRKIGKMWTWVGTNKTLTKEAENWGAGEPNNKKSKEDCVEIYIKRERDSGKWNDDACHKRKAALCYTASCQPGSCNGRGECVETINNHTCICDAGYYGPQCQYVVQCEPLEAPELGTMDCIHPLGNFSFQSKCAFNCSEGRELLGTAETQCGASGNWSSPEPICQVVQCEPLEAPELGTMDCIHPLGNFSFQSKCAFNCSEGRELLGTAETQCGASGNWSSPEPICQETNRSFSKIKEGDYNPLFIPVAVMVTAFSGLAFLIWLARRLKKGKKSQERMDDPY

[4] = target: T1, E-selectin (Homo sapiens); experiment: In vitro inhibitory activity against sialyl Lewis X expressing HL60 cell binding to recombinant human E-selectin at 32 mM concentration; format: cell-based; conditions: HL-60; in short: as §1
[5] = target: T3, P-selectin (Homo sapiens); experiment: In vitro inhibitory activity against sialyl Lewis X expressing HL60 cell binding Selectin P at 20 mM concentration; format: cell-based; conditions: HL-60
[6] = target: T4, L-selectin (Mus musculus); experiment: In vitro inhibitory activity against sialyl Lewis X expressing HL60 cell binding Selectin L at 5 mM concentration; format: cell-based; conditions: HL-60
[7] = target: T3, P-selectin (Homo sapiens); experiment: In vitro inhibitory activity against sialyl Lewis X expressing HL60 cell binding Selectin P at 27 mM concentration; format: cell-based; conditions: HL-60
[8] = target: T1, E-selectin (Homo sapiens); experiment: In vitro inhibitory activity against sialyl Lewis X expressing HL60 cell binding to recombinant human E-selectin at 17 mM concentration; format: cell-based; conditions: HL-60; in short: as §1
P-selectin = target: T5, P-selectin (Homo sapiens, UniProt P16109); experiment: In vitro inhibitory activity against sialyl Lewis X expressing HL60 cell binding Selectin P; format: cell-based, HL-60
T5 sequence (P16109 whole entry): T3 sequence (whole entry)

Q: For `NCCCC[C@H](NC(=O)c1ccc(-c2ccccc2O[C@H]2O[C@H](CO)[C@@H](O)[C@@H](O)[C@@H]2O)cc1)C(=O)O`, which inhibition [1] is on record?
A: 33%

Q: Which IC50 (E-selectin) does the source give for `O=C(O)COCc1cccc(-c2ccccc2O[C@H]2O[C@H](CO)[C@@H](O)[C@@H](O)[C@@H]2O)c1` here?
A: 9.5 mM

Q: And the inhibition [2]?
A: 0%

Q: What about the inhibition [3] of the same compound?
A: 30%

Q: With `O=C(O)C[C@@H](NC(=O)c1cccc(-c2ccccc2O[C@H]2O[C@H](CO)[C@@H](O)[C@@H](O)[C@@H]2O)c1)C(=O)O` as the compound, how does the inhibition [4] read?
A: 0%

Q: And the inhibition [5]?
A: 40%

Q: What about the inhibition [6] of the same compound?
A: 0%

Q: Which results are given for `O=C(O)c1cccc(-c2ccccc2O[C@H]2O[C@H](CO)[C@@H](O)[C@@H](O)[C@@H]2O)c1`?
A: IC50 (E-selectin): 16 mM; inhibition [7]: 0%; inhibition [3]: 15%

Q: Which inhibition [8] does the source give for `O=C(O)C(Oc1cccc(-c2ccccc2O[C@H]2O[C@H](CO)[C@@H](O)[C@@H](O)[C@@H]2O)c1)c1ccccc1` (stereo partly drawn) here?
A: 70%

Q: What about the inhibition [3] of the same compound?
A: 0%

Q: What about the IC50 (P-selectin) of the same compound?
A: 17 mM
